Measured values taken from ChEMBL document CHEMBL1146755, “Potent nonpeptide vasopressin receptor antagonists based on oxazino- and thiazinobenzodiazepine templates” (Bioorg Med Chem Lett, 2004).
pKi: −log10 of the molar value.

How the values were obtained:
Vasopressin V2 receptor [1] = molecular target: T1, Vasopressin V2 receptor (Homo sapiens, UniProt P30518); experiment: Inhibition of [3H]AVP binding to recombinant human vasopressin V2 receptor
Method in brief: (§1)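 Competition binding on membranes from HEK-293 cells transfected with recombinant human V1a or V2 receptor; Ki values reported in nM.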

Vasopressin V1a receptor [2] = molecular target: T2, Vasopressin V1a receptor (Homo sapiens, UniProt P37288); experiment: Inhibition of [3H]AVP binding to recombinant human vasopressin V1a receptor; method in brief: as §1
Target sequence in this assay (P37288 whole entry): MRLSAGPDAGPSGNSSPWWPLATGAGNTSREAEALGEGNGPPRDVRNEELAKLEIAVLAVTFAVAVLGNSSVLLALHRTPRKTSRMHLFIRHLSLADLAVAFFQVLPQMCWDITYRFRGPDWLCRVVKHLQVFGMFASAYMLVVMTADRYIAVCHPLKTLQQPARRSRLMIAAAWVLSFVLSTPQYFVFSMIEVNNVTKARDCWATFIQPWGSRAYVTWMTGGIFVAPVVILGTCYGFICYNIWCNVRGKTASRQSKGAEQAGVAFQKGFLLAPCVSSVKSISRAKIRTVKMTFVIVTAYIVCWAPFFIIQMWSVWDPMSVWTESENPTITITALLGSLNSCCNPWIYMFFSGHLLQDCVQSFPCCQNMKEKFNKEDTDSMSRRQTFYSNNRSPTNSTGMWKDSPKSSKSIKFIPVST

Vasopressin V1a receptor [3] = molecular target: T2, Vasopressin V1a receptor; experiment: Inhibition of 1 nM AVP-induced calcium mobilisation in cells expressing human vasopressin V1a receptor
Method in brief: (§2)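 HEK-293 cells expressing human receptor stimulated with 1 nM AVP; antagonism read as change in intracellular Ca2+ (V1a) or cAMP accumulation (V2).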
Target sequence in this assay (P37288 whole entry): as above

Vasopressin V2 receptor [4] = molecular target: T1, Vasopressin V2 receptor; experiment: Inhibition of 1 nM AVP-induced cAMP accumulation in cells expressing human vasopressin V2 receptor; assay type: functional; method in brief: as §2
Vasopressin V1a receptor [5] = molecular target: T2, Vasopressin V1a receptor; experiment: Inhibition of [3H]AVP binding to recombinant human vasopressin V1a receptor at 100 nM
Target sequence in this assay (P37288 whole entry, looked up): as the sequence (P37288 whole entry) above

Vasopressin V1a receptor [6] = molecular target: T2, Vasopressin V1a receptor; experiment: Inhibition of [3H]AVP binding to recombinant human vasopressin V1a receptor at 1000 nM
Target sequence in this assay (P37288 whole entry, looked up): as the sequence (P37288 whole entry) above

T1 sequence (P30518 whole entry): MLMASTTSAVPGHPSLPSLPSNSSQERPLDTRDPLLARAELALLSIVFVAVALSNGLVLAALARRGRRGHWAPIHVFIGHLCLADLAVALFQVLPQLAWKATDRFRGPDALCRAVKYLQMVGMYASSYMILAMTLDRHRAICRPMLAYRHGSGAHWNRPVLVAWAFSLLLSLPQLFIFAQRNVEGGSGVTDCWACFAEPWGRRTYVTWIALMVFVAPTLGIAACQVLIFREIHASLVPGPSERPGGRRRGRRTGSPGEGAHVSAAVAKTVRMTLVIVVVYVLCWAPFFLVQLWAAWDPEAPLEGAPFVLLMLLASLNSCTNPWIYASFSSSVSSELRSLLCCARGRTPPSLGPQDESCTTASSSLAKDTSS

Compound	pKi (Vasopressin V2 receptor [1])	pKi (Vasopressin V1a receptor [2])	pKi (Vasopressin V1a receptor [3])	Ki (Vasopressin V1a receptor [2])	pKi (Vasopressin V2 receptor [4])	inhibition (Vasopressin V1a receptor [5])	inhibition (Vasopressin V1a receptor [6])
O=C(Nc1ccc(C(=O)N2CC3CSCCN3Cc3ccccc32)c(O)c1)c1ccccc1-c1ccccc1 (centres undefined)	8.49	6.96	–	–	–	–	–
COc1cccc(-c2ccccc2C(=O)Nc2ccc(C(=O)N3C[C@H]4COCCN4Cc4ccccc43)c(Cl)c2)c1	8.43	–	5.47	Not Active	8.70	–	–
O=C(Nc1ccc(C(=O)N2C[C@H]3COCCN3Cc3ccccc32)c(Cl)c1)c1ccc(O)cc1-c1ccccc1	–	7.52	5.80	–	–	–	–
O=C(Nc1ccc(C(=O)N2CC3CSCCN3Cc3ccc(F)c(F)c32)cc1)c1ccccc1-c1ccccc1 (centres undefined)	7.74	–	–	Not Active	–	–	–
Cc1ccc(F)cc1C(=O)Nc1ccc(C(=O)N2C[C@H]3COCCN3Cc3ccccc32)c(Cl)c1	8.55	7.00	5.70	–	7.92	–	–
O=C(Nc1ccc(C(=O)N2C[C@H]3COCCN3Cc3ccccc32)c(Cl)c1)c1cc(O)ccc1-c1ccccc1	7.89	–	5.72	Not Active	7.15	–	–
O=C(Nc1ccc(C(=O)N2C[C@H]3COCCN3Cc3ccccc32)c(Cl)c1)c1ccccc1-c1cccc(O)c1	8.30	–	4.96	Not Active	7.70	–	–
Cc1ccc(F)cc1C(=O)Nc1ccc(C(=O)N2CC3CSCCN3Cc3ccccc32)c(Cl)c1 (centres undefined)	7.22	–	4.85	Not Active	6.52	–	–
O=C(Nc1ccc(C(=O)N2C[C@H]3CSCCN3Cc3ccccc32)cc1)c1ccccc1-c1ccccc1	–	7.08	5.85	–	–	–	–
O=C(Nc1ccc(C(=O)N2CC3CSCCN3Cc3ccccc32)c(F)c1)c1ccccc1-c1ccccc1 (centres undefined)	8.00	–	–	Not Active	–	–	–
O=C(Nc1ccc(C(=O)N2CC3CSCCN3Cc3ccc(F)cc32)cc1)c1ccccc1-c1ccccc1 (centres undefined)	8.05	–	–	Not Active	–	–	–
O=C(Nc1ccc(C(=O)N2CC3CSCCN3Cc3cccc(Cl)c32)cc1)c1ccccc1-c1ccccc1 (centres undefined)	8.00	–	–	Not Active	–	–	–
O=C(Nc1ccc(C(=O)N2C[C@@H]3CSCCN3Cc3ccccc32)cc1)c1ccccc1-c1ccccc1	–	6.54	5.89	–	–	–	–
Cc1ccc(F)cc1C(=O)Nc1ccc(C(=O)N2Cc3cccn3Cc3ccccc32)c(Cl)c1 [LIXIVAPTAN]	8.64	7.36	5.22	–	7.64	–	–
O=C(Nc1ccc(C(=O)N2C[C@H]3COCCN3Cc3ccccc32)c(Cl)c1)c1ccccc1-c1ccccc1	9.05	7.62	6.22	–	8.40	–	–
O=C(Nc1ccc(C(=O)N2C[C@H]3COCCN3Cc3ccccc32)cc1)c1ccccc1-c1ccccc1	8.43	–	–	–	7.80	69%	–

Compound	pKi (Vasopressin V2 receptor [1])	pKi (Vasopressin V1a receptor [2])	pKi (Vasopressin V1a receptor [3])	Ki (Vasopressin V1a receptor [2])	pKi (Vasopressin V2 receptor [4])	inhibition (Vasopressin V1a receptor [5])	inhibition (Vasopressin V1a receptor [6])
Cc1ccc2c(c1)N(C(=O)c1ccc(NC(=O)c3ccccc3-c3ccccc3)cc1)CC1CSCCN1C2 (centres undefined)	8.10	7.74	4.85	–	7.64	–	–
O=C(Nc1ccc(C(=O)N2C[C@H]3COCCN3Cc3ccccc32)c(Cl)c1)c1cc(F)ccc1-c1ccccc1	7.96	–	5.19	–	7.92	–	62%
COc1cc(NC(=O)c2ccccc2-c2ccccc2)ccc1C(=O)N1CC2CSCCN2Cc2ccccc21 (centres undefined)	7.82	–	–	Not Active	–	–	–
O=C(Nc1ccc(C(=O)N2CC3CSCCN3Cc3ccccc32)c(Cl)c1)c1ccccc1-c1ccccc1 (centres undefined)	7.96	6.31	–	–	–	–	–
O=C(Nc1ccc(C(=O)N2CC3CSCCN3Cc3ccccc32)c(Cl)c1)c1cc(F)ccc1-c1ccccc1 (centres undefined)	7.43	–	4.85	Not Active	7.15	–	–
O=C(Nc1ccc(C(=O)N2C[C@H]3CSCCN3Cc3ccccc32)c(Cl)c1)c1ccccc1-c1ccccc1	8.43	6.60	4.85	–	7.77	–	–
Cc1cc(NC(=O)c2ccccc2-c2ccccc2)ccc1C(=O)N1CC2CSCCN2Cc2ccccc21 (centres undefined)	8.00	–	–	Not Active	–	–	–
O=C(Nc1ccc(C(=O)N2CC3CSCCN3Cc3ccccc32)c(Cl)c1)c1ccc(F)cc1-c1ccccc1 (centres undefined)	8.43	6.39	–	–	–	–	–
COc1ccc(C(=O)Nc2ccc(C(=O)N3C[C@H]4COCCN4Cc4ccccc43)c(Cl)c2)c(-c2ccccc2)c1	8.38	–	5.89	Not Active	8.30	–	–
O=C(Nc1ccc(C(=O)N2C[C@H]3COCCN3Cc3ccccc32)c(Cl)c1)c1ccc(F)cc1-c1ccccc1	8.72	–	6.15	Not Active	8.70	–	–
O=C(Nc1ccc(C(=O)N2CC3COCCN3Cc3ccccc32)c(Cl)c1)c1ccccc1-c1ccccc1 (single isomer, unassigned)	7.82	6.19	4.85	–	6.77	–	–
O=C(Nc1ccc(C(=O)N2CC3CSCCN3Cc3ccccc32)cc1)c1ccccc1-c1ccccc1 (centres undefined)	–	7.31	5.10	–	–	–	–
O=C(Nc1ccc(C(=O)N2C[C@H]3COCCN3Cc3ccccc32)c(Cl)c1)c1ccccc1-c1ccc(O)cc1	8.38	–	5.38	Not Active	7.96	–	–
O=C(Nc1ccc(C(=O)N2CC3CS(=O)(=O)CCN3Cc3ccccc32)cc1)c1ccccc1-c1ccccc1 (centres undefined)	7.19	–	5.85	Not Active	7.40	–	–
COc1ccc(-c2ccccc2C(=O)Nc2ccc(C(=O)N3C[C@H]4COCCN4Cc4ccccc43)c(Cl)c2)cc1	8.55	–	5.72	Not Active	8.52	–	–
COc1ccc(-c2ccccc2)c(C(=O)Nc2ccc(C(=O)N3C[C@H]4COCCN4Cc4ccccc43)c(Cl)c2)c1	7.77	–	–	Not Active	–	–	–
